Experimental data from ChEMBL document CHEMBL1122942, “Conformationally defined adrenergic agents. 1. Design and synthesis of novel alpha 2 selective adrenergic agents: electrostatic repulsion based conformational prototypes” (J Med Chem, 1985).

Tests used:
[1] = target: Adrenergic receptor alpha (Rattus norvegicus) (UniProt P15823+P23944+P43140+P22086+P19328+P22909); assay: Relative affinities for Alpha1 and alpha-2 adrenergic receptors in rat
[2] = target: T1, Adrenergic receptor alpha-2 (Rattus norvegicus, UniProt P22086+P19328+P22909); assay: Binding affinity towards alpha-2 adrenergic receptor in rat using [3H]rauwolscine as radioligand
T1 sequence (P22086 whole entry): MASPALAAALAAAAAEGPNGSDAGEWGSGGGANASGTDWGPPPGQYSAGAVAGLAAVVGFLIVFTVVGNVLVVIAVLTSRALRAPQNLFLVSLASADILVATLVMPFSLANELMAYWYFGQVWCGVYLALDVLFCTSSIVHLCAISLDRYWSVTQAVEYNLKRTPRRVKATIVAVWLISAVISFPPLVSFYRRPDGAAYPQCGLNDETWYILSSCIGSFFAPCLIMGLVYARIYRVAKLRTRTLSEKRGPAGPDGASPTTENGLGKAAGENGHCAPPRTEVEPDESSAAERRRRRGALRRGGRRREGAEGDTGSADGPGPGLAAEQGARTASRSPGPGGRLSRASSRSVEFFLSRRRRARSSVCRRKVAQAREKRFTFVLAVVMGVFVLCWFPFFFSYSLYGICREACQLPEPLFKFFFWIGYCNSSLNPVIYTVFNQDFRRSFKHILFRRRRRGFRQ
T1 sequence (P19328 whole entry): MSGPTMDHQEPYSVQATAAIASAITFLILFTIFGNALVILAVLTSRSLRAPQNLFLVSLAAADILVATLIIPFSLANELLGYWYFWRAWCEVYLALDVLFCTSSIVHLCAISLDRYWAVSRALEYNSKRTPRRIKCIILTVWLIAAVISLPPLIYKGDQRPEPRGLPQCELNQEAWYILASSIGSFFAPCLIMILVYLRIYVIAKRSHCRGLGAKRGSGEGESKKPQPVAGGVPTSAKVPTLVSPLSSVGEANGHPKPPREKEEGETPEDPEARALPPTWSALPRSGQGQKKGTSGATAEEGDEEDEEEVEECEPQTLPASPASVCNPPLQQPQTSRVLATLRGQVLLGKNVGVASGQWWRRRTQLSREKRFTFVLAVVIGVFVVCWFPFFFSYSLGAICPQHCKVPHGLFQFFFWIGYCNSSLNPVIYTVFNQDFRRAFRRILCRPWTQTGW
T1 sequence (P22909 whole entry): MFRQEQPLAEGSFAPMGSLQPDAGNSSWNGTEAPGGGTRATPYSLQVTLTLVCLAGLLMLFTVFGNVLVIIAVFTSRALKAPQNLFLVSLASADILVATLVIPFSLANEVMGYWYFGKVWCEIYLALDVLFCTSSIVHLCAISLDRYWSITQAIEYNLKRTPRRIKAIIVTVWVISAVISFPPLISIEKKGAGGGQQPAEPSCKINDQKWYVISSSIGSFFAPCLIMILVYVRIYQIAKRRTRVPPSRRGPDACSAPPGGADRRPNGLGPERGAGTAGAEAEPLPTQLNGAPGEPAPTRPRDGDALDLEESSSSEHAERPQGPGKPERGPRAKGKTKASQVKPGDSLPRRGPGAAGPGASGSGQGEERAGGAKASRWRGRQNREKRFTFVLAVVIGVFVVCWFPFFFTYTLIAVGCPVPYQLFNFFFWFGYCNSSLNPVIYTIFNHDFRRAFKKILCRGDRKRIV
In short: (§1)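 Male Sprague-Dawley rat cerebral cortex membranes (50-150 µg/mL protein) in 50 mM Tris-HCl pH 7.7 with [3H]rauwolscine. Incubated 2 h at 4 °C; phentolamine 10^-5 M defined nonspecific binding. At least four concentrations from 10^-10 to 10^-3 M, each in duplicate. Bound ligand was filtered and counted by scintillation.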

[3] = target: T2, Adrenergic receptor alpha-1 (Rattus norvegicus, UniProt P15823+P23944+P43140); assay: Binding affinity against alpha-1 adrenergic receptor in rat using [3H]prazosin as radioligand
T2 sequence (P15823 whole entry): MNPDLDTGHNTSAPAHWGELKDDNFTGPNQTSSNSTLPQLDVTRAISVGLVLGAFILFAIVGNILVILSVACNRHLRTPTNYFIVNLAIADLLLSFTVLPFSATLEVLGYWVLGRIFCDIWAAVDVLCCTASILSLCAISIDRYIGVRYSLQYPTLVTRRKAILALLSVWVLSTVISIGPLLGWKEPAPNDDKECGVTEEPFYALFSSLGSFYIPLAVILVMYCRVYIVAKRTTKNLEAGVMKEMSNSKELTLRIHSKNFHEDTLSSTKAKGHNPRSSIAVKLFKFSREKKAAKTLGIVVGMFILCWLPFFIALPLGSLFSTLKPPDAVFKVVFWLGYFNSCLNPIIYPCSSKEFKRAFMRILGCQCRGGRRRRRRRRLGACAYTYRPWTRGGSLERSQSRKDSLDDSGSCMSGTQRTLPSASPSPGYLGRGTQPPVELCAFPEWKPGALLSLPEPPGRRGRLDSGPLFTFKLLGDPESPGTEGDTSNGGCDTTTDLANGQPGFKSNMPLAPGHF
T2 sequence (P23944 whole entry): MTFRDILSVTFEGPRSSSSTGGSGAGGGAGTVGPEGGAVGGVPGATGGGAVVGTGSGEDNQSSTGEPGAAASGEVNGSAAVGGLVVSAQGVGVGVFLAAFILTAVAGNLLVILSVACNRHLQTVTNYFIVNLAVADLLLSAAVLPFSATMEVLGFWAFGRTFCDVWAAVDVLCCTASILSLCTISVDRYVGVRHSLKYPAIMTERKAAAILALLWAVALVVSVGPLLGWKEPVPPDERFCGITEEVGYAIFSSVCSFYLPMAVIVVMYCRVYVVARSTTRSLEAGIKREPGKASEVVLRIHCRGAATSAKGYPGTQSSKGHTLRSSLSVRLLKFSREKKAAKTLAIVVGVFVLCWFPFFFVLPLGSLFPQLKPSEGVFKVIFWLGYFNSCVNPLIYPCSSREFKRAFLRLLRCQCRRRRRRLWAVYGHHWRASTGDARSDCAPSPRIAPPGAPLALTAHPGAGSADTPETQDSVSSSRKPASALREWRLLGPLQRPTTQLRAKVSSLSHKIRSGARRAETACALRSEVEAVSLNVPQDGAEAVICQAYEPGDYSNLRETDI
T2 sequence (P43140 whole entry): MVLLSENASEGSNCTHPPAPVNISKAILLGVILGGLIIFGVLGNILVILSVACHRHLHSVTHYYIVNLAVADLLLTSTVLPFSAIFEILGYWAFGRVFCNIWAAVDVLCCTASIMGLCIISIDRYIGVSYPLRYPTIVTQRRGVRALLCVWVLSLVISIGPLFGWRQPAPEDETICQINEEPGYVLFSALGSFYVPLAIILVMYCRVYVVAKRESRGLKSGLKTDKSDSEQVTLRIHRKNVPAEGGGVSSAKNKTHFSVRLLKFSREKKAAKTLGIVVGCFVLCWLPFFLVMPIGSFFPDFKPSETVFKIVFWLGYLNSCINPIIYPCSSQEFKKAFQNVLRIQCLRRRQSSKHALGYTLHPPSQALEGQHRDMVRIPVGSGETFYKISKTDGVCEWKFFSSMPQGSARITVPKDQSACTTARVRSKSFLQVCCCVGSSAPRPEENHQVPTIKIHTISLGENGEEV
In short: as §1, with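 “liver” for “cerebral cortex”, “[3H]prazosin.” for “[3H]rauwolscine.”, “50 min” for “2 h”, “25” for “4”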

**Q.** Which results are given for CCN(CC)CC1CCc2c1ccc(O)c2O (configuration not stated)?
**A.** Ratio [1]: 11; Ki [2]: 0.32 µM; Ki [3]: 3.6 µM

**Q.** How did the Ratio [1] turn out when CC(C)NCC1CCc2c1ccc(O)c2O (configuration not stated) was run?
**A.** 6.9

**Q.** And the Ki [2]?
**A.** 0.66 µM

**Q.** What about the Ki [3] of the same molecule?
**A.** 4.6 µM

**Q.** How did the Ki [2] turn out when NCC1CCCc2c1ccc(O)c2O (configuration not stated) was run?
**A.** 0.047 µM

**Q.** What about the Ki [3] of the same molecule?
**A.** 13 µM

**Q.** Which results are given for NCC(O)c1ccc(O)c(O)c1F (configuration not stated)?
**A.** Ki [2]: 1.4 µM; Ki [3]: 25 µM

**Q.** CCNCC1CCCc2c1ccc(O)c2O (configuration not stated) was tested. Which Ratio [1] did it give?
**A.** 40

**Q.** And the Ki [2]?
**A.** 0.2 µM

**Q.** And the Ki [3]?
**A.** 7.9 µM

**Q.** Which results are given for NCC1CCCCc2cc(O)c(O)cc21 (configuration not stated)?
**A.** Ki [2]: 19 µM; Ki [3]: 11 µM

**Q.** For CCCN(CCC)CC1CCc2c1ccc(O)c2O (configuration not stated), which Ratio [1] is on record?
**A.** 16

**Q.** What about the Ki [2] of the same molecule?
**A.** 0.47 µM

**Q.** What about the Ki [3] of the same molecule?
**A.** 7.4 µM

**Q.** For CN(C)CC1CCCc2cc(O)c(O)cc21 (configuration not stated), which Ki [2] is on record?
**A.** 0.7 µM

**Q.** And the Ki [3]?
**A.** 13 µM

**Q.** What does the source list for CN(C)CC1Cc2c1ccc(O)c2O (configuration not stated)?
**A.** Ratio [1]: 160; Ki [2]: 0.021 µM; Ki [3]: 3.3 µM

**Q.** Which results are given for CC(C)NCC1CCCc2cc(O)c(O)cc21 (configuration not stated)?
**A.** Ki [2]: 2.5 µM; Ki [3]: 14 µM

**Q.** Which Ki [2] does the source give for CNCC1CCCc2cc(O)c(O)cc21 (configuration not stated) here?
**A.** 1.3 µM

**Q.** What about the Ki [3] of the same molecule?
**A.** 8.7 µM

**Q.** How did the Ki [2] turn out when CC(C)NCC1CCCc2c1ccc(O)c2O (configuration not stated) was run?
**A.** 4.7 µM

**Q.** And the Ki [3]?
**A.** 6.6 µM

**Q.** CCCN(CCC)CC1CCc2cc(O)c(O)cc21 (configuration not stated) was tested. Which Ki [2] did it give?
**A.** 0.69 µM

**Q.** What about the Ki [3] of the same molecule?
**A.** 29 µM

**Q.** With CCCN(CCC)CC1CCCc2cc(O)c(O)cc21 (configuration not stated) as the molecule, how does the Ki [2] read?
**A.** 0.6 µM

**Q.** And the Ki [3]?
**A.** 16 µM

**Q.** With NCC(O)c1cc(O)c(O)cc1F (configuration not stated) as the molecule, how does the Ki [3] read?
**A.** 0.65 µM

**Q.** Which results are given for CCNCC1CCc2c1ccc(O)c2O (configuration not stated)?
**A.** Ratio [1]: 20; Ki [2]: 0.13 µM; Ki [3]: 2.5 µM

**Q.** For CCN(CC)CC1CCCc2c1ccc(O)c2O (configuration not stated), which Ratio [1] is on record?
**A.** 13

**Q.** What about the Ki [2] of the same molecule?
**A.** 0.25 µM

**Q.** And the Ki [3]?
**A.** 3.1 µM

**Q.** With Brc1c(NC2=NCCN2)ccc2nccnc12 [BRIMONIDINE] as the molecule, how does the Ki [3] read?
**A.** 0.74 µM

**Q.** How did the Ki [2] turn out when CNCC1CCCc2c1ccc(O)c2O (configuration not stated) was run?
**A.** 0.044 µM

**Q.** What about the Ki [3] of the same molecule?
**A.** 7.9 µM

**Q.** CN(C)CC1CCc2cc(O)c(O)cc21 (configuration not stated) was tested. Which Ki [2] did it give?
**A.** 0.86 µM

**Q.** What about the Ki [3] of the same molecule?
**A.** 13 µM

**Q.** CN(C)CC1CCc2c1ccc(O)c2O (configuration not stated) was tested. Which Ratio [1] did it give?
**A.** 270

**Q.** And the Ki [2]?
**A.** 0.025 µM

**Q.** What about the Ki [3] of the same molecule?
**A.** 6.9 µM

**Q.** Which results are given for NCC1CCc2cc(O)c(O)cc21 (configuration not stated)?
**A.** Ki [2]: 0.52 µM; Ki [3]: 26 µM

**Q.** Which Ki [2] does the source give for NCC1Cc2cc(O)c(O)cc21 (configuration not stated) here?
**A.** 0.2 µM

**Q.** And the Ki [3]?
**A.** 5 µM

**Q.** With CC(C)NCC1CCc2cc(O)c(O)cc21 (configuration not stated) as the molecule, how does the Ki [2] read?
**A.** 3.8 µM

**Q.** What about the Ki [3] of the same molecule?
**A.** 11 µM

**Q.** What does the source list for NCC1CCCCc2c1ccc(O)c2O (configuration not stated)?
**A.** Ratio [1]: 30; Ki [2]: 0.88 µM; Ki [3]: 27 µM

**Q.** For CNCC1CCc2c1ccc(O)c2O (configuration not stated), which Ratio [1] is on record?
**A.** 290

**Q.** And the Ki [2]?
**A.** 0.007 µM

**Q.** And the Ki [3]?
**A.** 2 µM

**Q.** How did the Ratio [1] turn out when NCC1CCc2c1ccc(O)c2O (configuration not stated) was run?
**A.** 560

**Q.** And the Ki [2]?
**A.** 0.015 µM

**Q.** And the Ki [3]?
**A.** 8.6 µM

**Q.** What does the source list for NCC1Cc2c1ccc(O)c2O (configuration not stated)?
**A.** Ratio [1]: 98; Ki [2]: 0.17 µM; Ki [3]: 16 µM

**Q.** Which results are given for CCCN(CCC)CC1CCCc2c1ccc(O)c2O (configuration not stated)?
**A.** Ki [2]: 0.18 µM; Ki [3]: 7.9 µM

**Q.** Which results are given for NCC1CCCc2cc(O)c(O)cc21 (configuration not stated)?
**A.** Ki [2]: 5.1 µM; Ki [3]: 15 µM

**Q.** What does the source list for CN(C)CC1CCCc2c1ccc(O)c2O (configuration not stated)?
**A.** Ki [2]: 0.66 µM; Ki [3]: 13 µM
